Experiments:
[1] = Partition coefficient (logP); assay type: physicochemical; conditions: octanol/water
Summary of the method: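 log P estimated from reversed-phase HPLC retention time. Calibration curve built from shake-flask octanol/water log P values of eight pyridines. Log RT vs log P was linear.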

Mus musculus [2] = experiment: In vivo inhibitory activity in a phorbol myristyl acetate (PMA) ear edema model at a dose of 100 ug/ear; assay type: functional
Summary of the method: (§1)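 Mouse ear edema, topical: inflammation induced by PMA, A23187 or arachidonic acid on one ear, with the unchallenged ear as control. Mice were killed by cervical dislocation at set times after challenge, and 6 mm punches were weighed. Edema = challenged minus unchallenged punch weight. Percent inhibition = [(C−T)/C]×100 at 100 μg/ear. Duplicate separate experiments, 10 animals per group. Student's t test.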

Cyclooxygenase = target: T1, Cyclooxygenase (Bos taurus, UniProt O62664+O62698); experiment: Inhibitory activity against Prostaglandin G/H synthase (bovine seminal vesicles); assay type: protein assay
T1 sequence (O62664 whole entry): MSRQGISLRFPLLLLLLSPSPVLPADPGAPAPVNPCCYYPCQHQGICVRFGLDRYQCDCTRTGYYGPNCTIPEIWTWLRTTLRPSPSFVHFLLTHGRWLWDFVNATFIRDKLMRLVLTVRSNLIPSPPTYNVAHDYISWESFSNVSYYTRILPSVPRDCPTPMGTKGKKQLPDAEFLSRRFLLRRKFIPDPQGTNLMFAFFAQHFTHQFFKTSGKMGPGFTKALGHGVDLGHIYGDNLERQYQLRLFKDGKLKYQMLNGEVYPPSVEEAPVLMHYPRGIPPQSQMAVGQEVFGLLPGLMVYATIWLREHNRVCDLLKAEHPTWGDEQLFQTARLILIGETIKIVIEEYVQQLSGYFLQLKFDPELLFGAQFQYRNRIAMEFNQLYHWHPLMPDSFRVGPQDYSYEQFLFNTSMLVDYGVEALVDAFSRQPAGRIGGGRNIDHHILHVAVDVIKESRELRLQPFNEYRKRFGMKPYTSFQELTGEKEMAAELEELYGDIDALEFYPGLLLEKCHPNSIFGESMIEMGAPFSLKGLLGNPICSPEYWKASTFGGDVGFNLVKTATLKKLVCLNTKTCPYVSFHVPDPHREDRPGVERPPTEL
T1 sequence (O62698 whole entry): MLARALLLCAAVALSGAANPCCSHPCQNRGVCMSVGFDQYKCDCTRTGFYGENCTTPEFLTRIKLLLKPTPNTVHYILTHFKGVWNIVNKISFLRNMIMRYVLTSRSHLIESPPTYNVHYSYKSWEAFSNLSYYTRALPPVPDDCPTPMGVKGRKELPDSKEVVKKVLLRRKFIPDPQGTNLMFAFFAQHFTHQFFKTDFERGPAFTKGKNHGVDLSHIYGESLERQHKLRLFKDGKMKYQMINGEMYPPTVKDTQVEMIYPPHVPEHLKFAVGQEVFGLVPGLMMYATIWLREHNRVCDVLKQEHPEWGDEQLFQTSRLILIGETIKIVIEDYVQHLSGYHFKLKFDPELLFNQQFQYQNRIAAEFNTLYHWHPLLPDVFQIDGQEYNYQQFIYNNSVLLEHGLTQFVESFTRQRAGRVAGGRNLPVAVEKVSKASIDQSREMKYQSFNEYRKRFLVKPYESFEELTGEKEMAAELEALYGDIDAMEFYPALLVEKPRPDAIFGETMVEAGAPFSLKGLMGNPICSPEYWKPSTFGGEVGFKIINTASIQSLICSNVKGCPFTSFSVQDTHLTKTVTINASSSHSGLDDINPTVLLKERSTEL

Mus musculus [3] = experiment: (§2) In vivo inhibitory activity against arachidonic acid(AA) ear edema at a dose of 100 ug/ear; assay type: functional; summary of the method: as §1
Mus musculus [4] = experiment: In vivo inhibitory activity against phorbol myristyl acetate (PMA) ear edema at a dose of 100 ug/ear; assay type: functional; summary of the method: as §1
Mus musculus [5] = experiment: (§3) In vivo inhibitory activity against A-23187 ear edema at a dose of 100 ug/ear; assay type: functional; summary of the method: as §1
[6] = target: T2, Polyunsaturated fatty acid 5-lipoxygenase (Rattus norvegicus, UniProt P12527); experiment: Inhibitory activity against 5-lipoxygenase of RBL-1 cell line; assay type: cell-based
T2 sequence (P12527 whole entry): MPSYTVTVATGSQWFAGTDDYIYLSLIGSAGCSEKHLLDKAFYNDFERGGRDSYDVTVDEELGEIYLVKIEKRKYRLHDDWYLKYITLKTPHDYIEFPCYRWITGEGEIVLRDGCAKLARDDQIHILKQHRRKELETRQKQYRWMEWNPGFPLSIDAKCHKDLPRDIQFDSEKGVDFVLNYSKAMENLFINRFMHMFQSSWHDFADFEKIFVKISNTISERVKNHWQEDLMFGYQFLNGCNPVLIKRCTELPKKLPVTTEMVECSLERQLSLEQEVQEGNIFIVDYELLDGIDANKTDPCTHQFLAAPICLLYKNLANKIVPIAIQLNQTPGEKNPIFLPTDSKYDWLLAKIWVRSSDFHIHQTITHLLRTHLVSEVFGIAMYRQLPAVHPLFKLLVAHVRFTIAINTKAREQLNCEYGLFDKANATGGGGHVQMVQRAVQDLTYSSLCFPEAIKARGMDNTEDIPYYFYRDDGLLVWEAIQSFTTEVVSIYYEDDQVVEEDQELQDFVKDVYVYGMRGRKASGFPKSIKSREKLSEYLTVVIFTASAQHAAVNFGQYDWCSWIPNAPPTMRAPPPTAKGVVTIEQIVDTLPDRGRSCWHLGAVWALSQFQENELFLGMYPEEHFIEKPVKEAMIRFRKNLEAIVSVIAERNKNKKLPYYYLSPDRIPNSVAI

Mus musculus [7] = experiment: as §3; assay type: functional; remark: listed apart in the source
Summary of the method: (§4)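 Topical mouse ear edema test at 100 µg/ear; the inflammogen is applied to one ear and the unchallenged ear serves as control. Mice are killed by cervical dislocation at set times, and 6 mm biopsy punches from each ear are weighed. Edema is the challenged-minus-unchallenged weight. Percent inhibition is [(C−T)/C]×100. Duplicate separate experiments, 10 animals per group; averages of two or more determinations.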

Mus musculus [8] = experiment: as §2; assay type: functional; summary of the method: as §4; remark: listed apart in the source

SMILES | logP [1] | Inhibition (Mus musculus [2]) | also measured
Oc1ccc(C(O)(Cn2ccnc2)c2ccc(-c3ccncc3)cc2)cc1 (stereo not given) | 2.49 | 37% | –
Cc1ccc(C(O)(Cn2ccnc2)c2ccc(Br)cc2)cc1 (stereo not given) | 3.55 | 18% | –
OC(Cn1ccnc1)(c1ccc(-c2ccccc2)cc1)c1ccc(-c2ccncc2)cc1 (stereo not given) | 3.86 | 49% | –
OC(Cn1ccnc1)(c1cccc(Br)c1)c1ccc(F)cc1F (stereo not given) | 3.6 | 42% | –
OC(Cn1ccnc1)(c1ccc(Br)cc1)c1ccc(F)cc1F (stereo not given) | 3.44 | 22% | –
Oc1c(Cc2ccccc2)ccc2ccccc12 | – | – | IC50 (Cyclooxygenase): > 750 µM; ED50 (Mus musculus [3]): 7 ug ear-1; ED50 (Mus musculus [4]): 764 ug ear-1; ED50 (Mus musculus [5]): 5 ug ear-1
COc1ccc2c(c1)c(CC(=O)O)c(C)n2C(=O)c1ccc(Cl)cc1 [INDOMETHACIN] | – | 10% | IC50 [6]: > 25 µM; ED50 (Mus musculus [3]): 902 ug ear-1; ED50 (Mus musculus [5]): 254 ug ear-1
OC(CN1CCCC1)(c1ccc(F)cc1)c1ccc(-c2ccncc2)cc1 (stereo not given) | 3.84 | 24% | –
O=Cc1ccc(C(O)(Cn2ccnc2)c2ccc(-c3ccncc3)cc2)cc1 (stereo not given) | 2.38 | 67% | –
CC(=O)N1CCN(c2ccc(OCC3COC(Cn4ccnc4)(c4ccc(Cl)cc4Cl)O3)cc2)CC1 (stereo not given) [KETOCONAZOLE] | – | – | IC50 [6]: > 25 µM; IC50 (Cyclooxygenase): > 750 µM; Inhibition (Mus musculus [7]): 8%; Inhibition (Mus musculus [8]): 10%; ED50 (Mus musculus [4]): 34 ug ear-1
OC(Cn1ccnc1)(c1ccc(F)cc1)c1ccc(Br)cc1 (stereo not given) | 3.42 | 29% | –
OC(Cn1ccnc1)(c1ccc(-c2ccncc2)cc1)c1ccc(C(F)(F)F)cc1 (stereo not given) | 3.11 | 58% | –
OC(CN1CCOCC1)(c1ccc(F)cc1)c1ccc(-c2ccncc2)cc1 (stereo not given) | 2.82 | 41% | –
OC(Cn1ccnc1)(c1ccc(F)cc1)c1ccc(-c2ccccn2)cc1 (stereo not given) | 3.58 | 63% | –
Cc1ccc(C(O)(Cn2ccnc2)c2ccc(-c3ccncc3)cc2)cc1 (stereo not given) | 3.13 | 62% | IC50 [6]: > 25 µM; IC50 (Cyclooxygenase): > 750 µM; Inhibition (Mus musculus [8]): 16%; ED50 (Mus musculus [4]): 13.2 ug ear-1; ED50 (Mus musculus [5]): 13 ug ear-1
OC(Cn1ccnc1)(c1ccc(-c2ccncc2)cc1)c1ccccc1Cl (stereo not given) | 3.37 | 41% | –
CC(=O)c1ccc(C(O)(Cn2ccnc2)c2ccc(-c3ccncc3)cc2)cc1 (stereo not given) | 2.41 | 78% | –
OC(Cn1ccnc1)(c1ccc(Cl)cc1)c1ccc(-c2ccncc2)cc1 (stereo not given) | 3.27 | 58% | –
COc1c(OC)c(OC(C)=O)c2cc(Cl)ccc2c1OC(C)=O [LONAPALENE] | – | 15% | IC50 [6]: 0.74 µM; IC50 (Cyclooxygenase): > 750 µM; ED50 (Mus musculus [3]): 103 ug ear-1; ED50 (Mus musculus [5]): 32 ug ear-1
OC(Cn1ccnc1)(c1ccccc1)c1ccc(-c2ccncc2)cc1 (stereo not given) | 2.29 | 69% | –
OC(Cn1ccnc1)(c1ccc(F)cc1)c1cccc(-c2ccccn2)c1 (stereo not given) | 3.34 | 61% | –
OC(Cn1ccnc1)(c1ccccc1)c1ccc(Br)cc1 (stereo not given) | 3.35 | 37% | –

Further lines, with some results ahead:

logP [1] | SMILES | Inhibition (Mus musculus [2]) | also measured
3.3 | OC(Cn1ccnc1)(c1ccc(F)cc1)c1cccc(Br)c1 (stereo not given) | 38% | –
3.31 | OC(Cn1ccnc1)(c1ccc(-c2cccnc2)cc1)c1ccc(F)cc1F (stereo not given) | 52% | –
3.65 | OC(Cn1ccnc1)(c1ccc(-c2ccccn2)cc1)c1ccc(F)cc1F (stereo not given) | 51% | –
2.95 | OC(Cn1ccnc1)(c1ccc(F)cc1)c1ccc(F)cc1 | 50% | –
2.35 | OC(Cn1cccc1)(c1ccc(F)cc1)c1ccc(-c2ccncc2)cc1 (stereo not given) | 58% | –
3.26 | OC(Cn1ccnc1)(c1ccc(F)cc1)c1ccccc1-c1cccnc1 (stereo not given) | 62% | –
1.67 | OC(Cn1cncn1)(c1ccc(F)cc1)c1ccc(-c2ccncc2)cc1 (stereo not given) | 53% | –
2.06 | OC(Cn1cnc2ccccc21)(c1ccc(F)cc1)c1ccc(-c2ccncc2)cc1 (stereo not given) | 40% | –
4.02 | COc1ccc(C(O)(Cn2ccnc2)c2ccc(Br)cc2)cc1 (stereo not given) | 31% | –
2.51 | OC(Cn1ccnc1)(c1ccc(F)cc1)c1ccccc1-c1ccncc1 (stereo not given) | 86% | –
2.54 | OC(Cn1ccnc1)(c1ccc(-c2ccncc2)cc1)c1ccc(F)cc1F (stereo not given) | 73% | –
3.22 | OC(Cn1ccnc1)(c1ccc(F)cc1)c1cccc(-c2cccnc2)c1 (stereo not given) | 64% | –
3.87 | OC(Cn1ccnc1)(c1ccc(Br)cc1)c1ccccc1Cl (stereo not given) | 26% | –
4.23 | OC(Cn1ccnc1)(c1ccc(F)cc1)c1ccc(-c2ccccc2)cc1 (stereo not given) | 25% | –
2.14 | OC(Cn1cccn1)(c1ccc(F)cc1)c1ccc(-c2ccncc2)cc1 (stereo not given) | 28% | –
2.91 | OC(Cn1ccnc1)(c1ccc(F)cc1)c1cccc(-c2ccncc2)c1 (stereo not given) | 74% | –
3.55 | COc1ccc(C(O)(Cn2ccnc2)c2ccc(-c3ccncc3)cc2)cc1 (stereo not given) | 74% | –
3.29 | CN(C)c1ccc(C(O)(Cn2ccnc2)c2ccc(-c3ccncc3)cc2)cc1 (stereo not given) | 34% | –
2.4 | OCc1ccc(C(O)(Cn2ccnc2)c2ccc(-c3ccncc3)cc2)cc1 (stereo not given) | 24% | –
2.47 | OC(Cn1ccnc1)(c1ccc(F)cc1)c1ccc(-c2ccncc2)cc1 (stereo not given) | 72% | IC50 [6]: > 25 µM; IC50 (Cyclooxygenase): > 750 µM; ED50 (Mus musculus [3]): 543 ug ear-1; ED50 (Mus musculus [4]): 4.6 ug ear-1; ED50 (Mus musculus [5]): 21 ug ear-1
2.61 | COC(=O)c1ccc(C(O)(Cn2ccnc2)c2ccc(-c3ccncc3)cc2)cc1 (stereo not given) | 62% | –
3.13 | OC(CCc1ncc[nH]1)(c1ccc(F)cc1)c1ccc(F)cc1 | 52% | –
3.45 | COC(C)(OC)c1ccc(C(O)(Cn2ccnc2)c2ccc(-c3ccncc3)cc2)cc1 (stereo not given) | 61% | –
